In ChEMBL document CHEMBL3102848, “Carbamazepine derivatives with P2X4 receptor-blocking activity” (Bioorg Med Chem, 2014):
The source made the active and inactive calls. The rule behind the calls is not given here.

Experiments:
[1] = molecular target: T1, P2X purinoceptor 4 (Rattus norvegicus, UniProt P51577); assay: Antagonist activity at rat P2X4 receptor assessed as inhibition of ATP-induced calcium influx preincubated for 30 mins followed by ATP addition by Fluo-4 AM dye-based fluorescence assay
T1 sequence (P51577 whole entry): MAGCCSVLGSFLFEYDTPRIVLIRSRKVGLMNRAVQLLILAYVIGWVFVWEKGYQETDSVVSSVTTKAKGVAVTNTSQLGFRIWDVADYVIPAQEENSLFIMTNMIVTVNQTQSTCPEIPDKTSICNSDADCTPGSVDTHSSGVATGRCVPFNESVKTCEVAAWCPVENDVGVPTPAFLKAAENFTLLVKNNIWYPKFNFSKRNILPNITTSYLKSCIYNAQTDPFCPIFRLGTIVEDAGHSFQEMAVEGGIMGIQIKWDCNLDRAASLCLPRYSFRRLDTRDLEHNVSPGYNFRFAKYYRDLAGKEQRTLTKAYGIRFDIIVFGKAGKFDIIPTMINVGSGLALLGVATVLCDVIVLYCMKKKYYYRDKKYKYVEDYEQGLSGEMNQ

[2] = molecular target: T2, P2X purinoceptor 3 (Homo sapiens, UniProt P56373); assay: Antagonist activity at human P2X3 receptor expressed in human 1321N1 cells assessed as inhibition of ATP-induced cytosolic calcium influx preincubated for 30 mins followed by ATP addition by Fluo-4 AM dye-based fluorescence assay; format: cell-based
T2 sequence (P56373 whole entry): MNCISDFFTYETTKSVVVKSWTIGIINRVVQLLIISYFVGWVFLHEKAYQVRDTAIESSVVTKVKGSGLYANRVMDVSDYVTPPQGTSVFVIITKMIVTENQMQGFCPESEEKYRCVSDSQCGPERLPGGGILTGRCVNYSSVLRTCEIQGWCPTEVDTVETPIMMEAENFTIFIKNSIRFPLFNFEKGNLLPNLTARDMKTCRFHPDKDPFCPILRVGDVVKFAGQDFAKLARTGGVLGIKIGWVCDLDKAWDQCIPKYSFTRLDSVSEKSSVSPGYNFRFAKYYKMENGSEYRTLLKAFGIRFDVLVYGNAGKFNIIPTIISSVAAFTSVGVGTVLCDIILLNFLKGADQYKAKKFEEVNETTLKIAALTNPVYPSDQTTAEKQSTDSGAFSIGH

[3] = Selectivity ratio of IC50 for mouse P2X4 receptor to IC50 for human P2X4 receptor
[4] = molecular target: T3, P2X purinoceptor 4 (Homo sapiens) (UniProt Q99571); assay: Antagonist activity at human P2X4 receptor expressed in human 1321N1 cells assessed as inhibition of ATP-induced cytosolic calcium influx at 100 uM preincubated for 30 mins followed by ATP addition by Fluo-4 AM dye-based fluorescence assay; format: cell-based
T3 sequence (whole entry): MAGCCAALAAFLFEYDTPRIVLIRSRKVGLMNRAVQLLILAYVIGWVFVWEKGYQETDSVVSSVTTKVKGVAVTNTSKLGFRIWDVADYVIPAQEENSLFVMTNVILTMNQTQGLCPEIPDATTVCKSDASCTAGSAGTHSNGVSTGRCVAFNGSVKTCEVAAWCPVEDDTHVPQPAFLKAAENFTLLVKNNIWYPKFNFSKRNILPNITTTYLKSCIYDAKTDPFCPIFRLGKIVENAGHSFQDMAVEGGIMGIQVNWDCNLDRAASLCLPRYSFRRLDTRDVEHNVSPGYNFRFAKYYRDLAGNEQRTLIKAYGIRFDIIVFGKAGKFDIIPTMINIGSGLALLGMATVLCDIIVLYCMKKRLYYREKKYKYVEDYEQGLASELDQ
In short: (§1)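 Human P2X4 stably transfected into 1321N1 astrocytoma cells. Inhibition of ATP-induced calcium influx measured as in earlier work. Compounds were first screened at a single high concentration, chosen according to their solubility.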

[5] = molecular target: T4, P2X purinoceptor 7 (Homo sapiens) (UniProt Q99572); assay: Antagonist activity at human P2X7 receptor expressed in human 1321N1 cells assessed as inhibition of ATP-induced cytosolic calcium influx at 100 uM preincubated for 30 mins followed by ATP addition by Fluo-4 AM dye-based fluorescence assay; format: cell-based
T4 sequence (whole entry): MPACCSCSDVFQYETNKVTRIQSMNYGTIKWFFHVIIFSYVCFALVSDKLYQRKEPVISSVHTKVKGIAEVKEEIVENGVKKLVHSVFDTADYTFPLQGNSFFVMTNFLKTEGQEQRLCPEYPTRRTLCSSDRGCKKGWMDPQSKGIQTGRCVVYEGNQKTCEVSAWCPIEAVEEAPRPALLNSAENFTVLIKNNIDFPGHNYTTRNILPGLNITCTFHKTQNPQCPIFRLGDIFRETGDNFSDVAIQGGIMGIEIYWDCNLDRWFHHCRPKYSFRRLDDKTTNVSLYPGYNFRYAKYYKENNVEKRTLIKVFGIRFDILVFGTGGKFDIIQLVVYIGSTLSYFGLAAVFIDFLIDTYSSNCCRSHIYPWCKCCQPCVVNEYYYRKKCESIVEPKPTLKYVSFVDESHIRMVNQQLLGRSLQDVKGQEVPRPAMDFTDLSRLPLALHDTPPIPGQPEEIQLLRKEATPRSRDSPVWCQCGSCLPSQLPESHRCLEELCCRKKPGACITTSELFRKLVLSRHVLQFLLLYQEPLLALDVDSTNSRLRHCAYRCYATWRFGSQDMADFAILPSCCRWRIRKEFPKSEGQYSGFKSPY

[6] = molecular target: T5, P2X purinoceptor 4 (Mus musculus) (UniProt Q9JJX6); assay: Antagonist activity at mouse P2X4 receptor assessed as inhibition of ATP-induced cytosolic calcium influx at 100 uM preincubated for 30 mins followed by ATP addition by Fluo-4 AM dye-based fluorescence assay
T5 sequence (whole entry): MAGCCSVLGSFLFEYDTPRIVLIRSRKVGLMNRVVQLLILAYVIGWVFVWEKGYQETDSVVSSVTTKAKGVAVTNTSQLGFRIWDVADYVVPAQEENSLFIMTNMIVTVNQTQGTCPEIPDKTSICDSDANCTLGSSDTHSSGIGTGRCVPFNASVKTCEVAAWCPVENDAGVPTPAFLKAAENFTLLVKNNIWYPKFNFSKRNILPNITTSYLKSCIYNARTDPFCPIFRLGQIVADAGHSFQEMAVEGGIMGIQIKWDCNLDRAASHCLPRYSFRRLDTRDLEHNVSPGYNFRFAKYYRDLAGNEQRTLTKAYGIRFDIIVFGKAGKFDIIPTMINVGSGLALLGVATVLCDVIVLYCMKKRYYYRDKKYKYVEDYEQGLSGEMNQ

[7] = molecular target: T3, P2X purinoceptor 4 (Homo sapiens); assay: Negative allosteric modulation of human P2X4 receptor expressed in human 1321N1 cells assessed as reduction in ATP-induced cytosolic calcium influx at 3 to 30 uM; format: cell-based
In short: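 1321N1 astrocytoma cells stably expressing human P2X4. Full ATP concentration–response curves (10^-8 to 10^-3 M) for intracellular calcium, recorded without inhibitor and with three fixed modulator levels (3, 10, 30). ATP EC50 and maximal effect (Emax, %) were derived for each condition.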

[8] = molecular target: T3, P2X purinoceptor 4 (Homo sapiens); assay: Antagonist activity at human P2X4 receptor expressed in human 1321N1 cells assessed as inhibition of ATP-induced cytosolic calcium influx at 10 uM preincubated for 30 mins followed by ATP addition by Fluo-4 AM dye-based fluorescence assay; format: cell-based; in short: as §1

Row | Structure (SMILES) | IC50 [1] [µM] | IC50 [2] [µM] | Ratio IC50 [3] | inhibition [4] [%] | inhibition [5] [%] | inhibition [6] [%] | Activity [7] | inhibition [8] [%]
1 | O=C(NC1CCCCC1)N1c2ccccc2C=Cc2ccccc21 | 109 | 28 | 3 | 100 | – | – | – | –
2 | O=C(N1CCCCC1)N1c2ccccc2C=Cc2ccccc21 | 95.8 | 7.98 | 3 | 72 | -10 | – | – | –
3 | CCN(CC)C(=O)N1c2ccccc2C=Cc2ccccc21 | 43 | 14.2 | – | 95 | – | 27 | – | –
4 | O=C(N1CCCC1)N1c2ccccc2C=Cc2ccccc21 | 69.3 | 29.8 | 3 | 98 | 33 | – | – | –
5 | CC(C)N(C(=O)N1c2ccccc2C=Cc2ccccc21)C(C)C | 54.6 | 7.18 | 3 | – | – | – | Active | 71
6 | CCCN(CCC)C(=O)N1c2ccccc2C=Cc2ccccc21 | 35.9 | 15.2 | 3 | – | – | 38 | – | 49
